Assay results pooled from the literature.
Compare with care: the assays were run in different laboratories.
Target: MAP kinase-activated protein kinase 5 (MAPKAPK5, Homo sapiens, UniProt Q8IW41)
One construct used (Q8IW41 1-473): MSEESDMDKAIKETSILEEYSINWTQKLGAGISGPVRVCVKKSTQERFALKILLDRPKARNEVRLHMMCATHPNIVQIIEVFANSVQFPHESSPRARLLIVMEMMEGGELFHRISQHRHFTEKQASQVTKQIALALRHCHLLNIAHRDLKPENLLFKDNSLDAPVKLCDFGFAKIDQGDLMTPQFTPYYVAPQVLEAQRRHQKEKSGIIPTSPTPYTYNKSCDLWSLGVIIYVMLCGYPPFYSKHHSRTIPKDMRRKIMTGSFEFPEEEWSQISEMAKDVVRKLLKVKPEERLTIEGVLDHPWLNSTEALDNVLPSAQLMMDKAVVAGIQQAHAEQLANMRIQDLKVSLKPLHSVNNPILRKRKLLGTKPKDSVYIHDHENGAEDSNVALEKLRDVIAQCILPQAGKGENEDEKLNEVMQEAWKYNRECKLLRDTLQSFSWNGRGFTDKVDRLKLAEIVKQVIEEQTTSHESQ

C#Cc1n[nH]c2c(-c3cn([C@@H](C)c4ccccc4)c(=O)[nH]c3=O)cc(F)cc12
inhibition (enzyme activity; inhibitor; 0.1 µM): 1.8%

N#CC1(c2ccccn2)CCN(Cc2cc(C(=O)O)c(=O)n3ccccc23)CC1
remaining binding (cell-free assay; competition with immobilised ligand; 1 µM): 56%

O=c1[nH]c2ccccc2n1C1CCN(Cc2ccc(-c3[nH]c4cc5ncnc5cc4nc3-c3ccccc3)cc2)CC1
remaining signal (cell-free assay; 0.5 µM): 97.4%

C#Cc1n[nH]c2c(-c3cn(C(C)c4ccccn4)c(=O)[nH]c3=O)cc(F)cc12 (centres unmarked)
inhibition (enzyme activity; inhibitor; 1 µM): 5.8%

COc1cc(Nc2ncc(F)c(Nc3ccc4c(n3)NC(=O)C(C)(C)O4)n2)cc(OC)c1OC
inhibition (binding; competition with immobilised ligand; 10 µM): 19%

CC(C)(C)c1cc(C=C(C#N)C#N)cc(Br)c1O
remaining activity (enzyme activity; inhibitor; 0.5 µM): 97.4%

Cn1cncc1[C@](O)(COc1ccc(C#N)cc1-c1ccc(OC(F)(F)F)cc1)c1ccc(C#N)cc1
remaining binding (cell-free assay; competition with immobilised ligand; 1 µM): 90%

Cn1cc(-c2cccc(N3CCc4c(sc5c4CC(C)(C)C5)C3=O)c2CO)cc(Nc2ccncn2)c1=O
inhibition (enzyme activity; inhibitor; 1 µM): 3%

COc1ncccc1-c1cnn2ccc(N3CCN(C(=O)OC(C)C)CC3)nc12
remaining binding (binding; competition with immobilised ligand; 1 µM): 100%

Nc1ncc(-c2nc(N3CCOCC3)nc(N3CCOCC3)n2)c(C(F)F)n1
remaining binding (binding; competition with immobilised ligand; 10 µM): 72%

Cn1cc(-c2cc(F)cc(N3CCn4c(cc5c4CCCC5)C3=O)c2CO)cc(Nc2ccc(N3CCN(C4COC4)CC3)cn2)c1=O
inhibition (enzyme activity; inhibitor; 0.1 µM): 9%
